Measured values published in ChEMBL document CHEMBL2021823, “Antiproliferative acetogenins from a Uvaria sp. from the Madagascar dry forest” (J Nat Prod, 2012).

Columns and labels:
A2780 = assay: Antiproliferative activity against human A2780 cells after 2 days by Alamar blue assay; settings: A2780, 48 h
A2058 = assay: Antiproliferative activity against human A2058 cells after 96 hrs by CellTiter-Glo assay; assay type: functional, cell-based; settings: A2058, 96 h
In short: (§1)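 A2058 melanoma and H522 lung cancer cell lines, run at Eisai by procedures similar to those used for the H460 line; activity reported as IC50.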

NCI-H522 = assay: Antiproliferative activity against human NCI-H522 cells after 96 hrs by CellTiter-Glo assay; assay type: functional, cell-based; settings: NCI-H522, 96 h; in short: as §1

Row | IC50 (A2780) [µM] | IC50 (NCI-H522) [µM] | Structure (SMILES) | IC50 (A2058) [µM]
1 | 6.4 | < 10 | CCCCCCCCCCCCC[C@H](O)[C@@H]1CC[C@@H]([C@H]2CC[C@H]([C@@H](O)CCCC(O)CCCCCC3=C[C@H](C)OC3=O)O2)O1 (relative stereo) | 6.6
2 | 8.8 | < 10 | CCCCCCCCCCC[C@H](O)[C@@H]1CC[C@@H]([C@H]2CC[C@H]([C@@H](O)CCCCCCCC[C@H](O)CCC3=C[C@H](C)OC3=O)O2)O1 (relative stereo) | 7.2
